GalR3 antag: antagonists of human GalR3; inhibition, % at 3 µM; hit rate 0.44% among 360,000; HEK293 GalR3-CNG cAMP membrane potential fluorescence; galR3 body fused to GalR1 C-terminus;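 active means inhibition above the screen-wide average plus 3 SD, cut at about 13% in these data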;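 further: forskolin and galanin both at EC90 stimulate the cells; cAMP rise reported by CNG channel membrane potential dye signal; 0% = forskolin plus galanin with DMSO and 100% = forskolin alone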
SMARCA2 activ: increases SMARCA2 function in MMTV reporter cells; activation, % at 9.1 µM; hit rate 1% among 370,000; MG213 cells, MMTV-luciferase reporter, dexamethasone, overnight; in the data active means activation above about 7.8%;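 further: 0% = vehicle wells and 100% = reference activator wells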
COUP-TFII inh: NR2F2 (human) inhibition, primary screen; AID 686940; hit rate 0.7% among 370,000; HEK293T NGFI-A luciferase reporter, luminescence; P24468; inhibition, % at 8.6 µM;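 active means inhibition above a per-plate cutoff, mean inhibition of test wells between control levels plus 3 SD, cut at about 38% in these data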;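 further: cells cotransfected with COUP-TFII expression vector driving the NGFI-A reporter; 0% = median of COUP-TF2 test wells and 100% = reporter-only cells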
Target sequence (P24468 whole entry, looked up): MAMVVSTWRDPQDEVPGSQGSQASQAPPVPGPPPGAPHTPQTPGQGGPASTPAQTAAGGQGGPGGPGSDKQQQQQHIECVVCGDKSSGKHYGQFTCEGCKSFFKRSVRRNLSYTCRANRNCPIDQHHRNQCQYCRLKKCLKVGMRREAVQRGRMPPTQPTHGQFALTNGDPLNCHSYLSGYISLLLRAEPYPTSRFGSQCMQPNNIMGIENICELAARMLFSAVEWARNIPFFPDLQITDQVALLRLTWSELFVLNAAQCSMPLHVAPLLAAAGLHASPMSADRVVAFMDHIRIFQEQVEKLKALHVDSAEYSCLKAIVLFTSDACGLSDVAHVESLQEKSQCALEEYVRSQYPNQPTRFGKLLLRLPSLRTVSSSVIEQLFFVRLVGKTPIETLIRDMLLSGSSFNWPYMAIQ
NR2E3 ag-1: NR2E3 (human) agonism. GST-NR2E3/biotin-RetCOR TR-FRET, 1536-well. inhibition of corepressor binding, % at 4.78 µM. hit rate 0.12% among 320,000;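 active means percent inhibition above the cutoff of mean plus 3 SD of all tested compounds, set per screening campaign, cut at about 20% in these data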;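 further: 0% = DMSO wells and 100% = biotin wells as full block of FRET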
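Test system – NR2E3–RetCOR corepressor complex · Quantity – NR2E3 fusion 1.35 nM · Buffer or medium – Tris pH 7.5 · Incubation – Compound–protein incubation for 5 h at 4 °C · Technique – TR-FRET, Eu(K)-anti-GST donor, streptavidin-D2 acceptor, ex 340, em 617/671 nm · Evaluation – percent inhibition of 671/617 nm emission ratio versus biotin and DMSO controls · Plate – 1536-well format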
NR2E3 ag-2: agonists of human NR2E3 nuclear receptor; inhibition of corepressor binding, % at 3.98 µM; CHO-S Gal4-NCOR/VP16-NR2E3 two-hybrid, luciferase; hit rate 0.35% among 360,000; Q9Y5X4;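 active means inhibition above the mean of all tested compounds plus 3 SD, cut at about 70% in these data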;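 further: 0% = DMSO with NR2E3 transfected cells and 100% = cells lacking NR2E3 construct; higher means lower luciferase signal from less NR2E3 corepressor binding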
SMARCA2 conf: confirmation of SMARCA2 (BRM) function activators; shares compounds with SMARCA2 activ; MG213 cells, MMTV-luciferase with dexamethasone, luminescence, overnight; MG213 cells expressing E1A, Rb sequestered; DMSO wells 0%, reference activator 100%; activation, % at 9.1 µM; hit rate 30% among 3,500; AID 652260;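 active means activation above its plate's cutoff, the mean activation of tested wells plus 3 SD, cut at about 7.9% in these data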
GAL4-VP16 Luc: GAL4-VP16 reporter activation counter-screen. shares compounds with SMARCA2 activ. HEK293 GAL4-VP16 pG5luc reporter, luciferase luminescence; scaled: DMSO wells 0%, SAHA wells 100%. activation, % at 9.1 µM. hit rate 41% among 3,500. AID 686939;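 active means activation above the solvent-only control well mean plus 3 SD, averaged across control plates, cut at about 5.2% in these data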
An asterisk follows results filed as active. Rows were chosen to be rich in hits. Some 2.2% of all compounds tested hit in one or more screens of this group.

`COc1ccc(C(=O)C=Cc2cccs2)c(O)c1` gave GalR3 antag -2, SMARCA2 activ 8.2*, COUP-TFII inh -23, NR2E3 ag-2 -37, SMARCA2 conf 5 and GAL4-VP16 Luc 5.7*.
`COc1cc(/C=C/C(=O)O)cc2c1OCCO2` gave GalR3 antag -6, SMARCA2 activ 8.0*, COUP-TFII inh 15, NR2E3 ag-1 -1, NR2E3 ag-2 -35, SMARCA2 conf -5 and GAL4-VP16 Luc -1.
For CCN(CC)S(=O)(=O)c1ccc(C(=O)Nc2cc(C)cc(C)c2)cc1 the results were GalR3 antag -8, SMARCA2 activ -3, COUP-TFII inh 6, NR2E3 ag-1 -1 and NR2E3 ag-2 6.
CC(=O)Nc1cccc(NC(=O)C2CC(=O)N(c3ccc(C)cc3)C2)c1 (stereo not drawn) was read as GalR3 antag -6, SMARCA2 activ 9.5*, COUP-TFII inh 5, NR2E3 ag-1 3, NR2E3 ag-2 -10, SMARCA2 conf 3 and GAL4-VP16 Luc 0.
Screening Cn1c(N)c(C(=O)CCc2ccccc2)c(=O)n(C)c1=O returned GalR3 antag -8, SMARCA2 activ 8.1*, COUP-TFII inh -62, SMARCA2 conf 17* and GAL4-VP16 Luc 5.8*.
For O=C(CN1C(=O)NC2(CCc3ccccc32)C1=O)c1ccc(Cl)cc1 (stereo not drawn) the results were GalR3 antag 1, SMARCA2 activ 0, COUP-TFII inh 13, NR2E3 ag-1 -2 and NR2E3 ag-2 3.
`Clc1ccc(OCCSCc2nc3ccccc3[nH]2)cc1` gave GalR3 antag -1, SMARCA2 activ 0, COUP-TFII inh 1, NR2E3 ag-1 1 and NR2E3 ag-2 25.
`Cc1ccc(-c2cc(-c3ccccc3[N+](=O)[O-])[nH]n2)c(O)c1` gave GalR3 antag -7, SMARCA2 activ -1, COUP-TFII inh -51, NR2E3 ag-1 0 and NR2E3 ag-2 -152.
For O=C1NC(Cc2cnc[nH]2)C(=O)N2CCCC12 (stereo not drawn) the results were GalR3 antag -7, SMARCA2 activ 0 and COUP-TFII inh -5.
For CCN1CCCC1CNC(=O)c1ccc2c(c1)NC(=O)/C(=C\c1ccccc1Cl)S2 (stereo not drawn) the results were GalR3 antag -4, SMARCA2 activ 3, COUP-TFII inh 5 and NR2E3 ag-2 3.
CCN(CC)CCn1c2ccccc2c2nc3ccc([N+](=O)[O-])cc3cc21 was read as GalR3 antag -2, SMARCA2 activ 10*, COUP-TFII inh -27, NR2E3 ag-1 0, NR2E3 ag-2 -109, SMARCA2 conf 99* and GAL4-VP16 Luc 5.
Screening O=C(/C=C/c1c(Cl)cccc1Cl)NCCc1ccccc1 returned GalR3 antag -2, SMARCA2 activ 11*, COUP-TFII inh -22, NR2E3 ag-1 1, NR2E3 ag-2 -66, SMARCA2 conf 3 and GAL4-VP16 Luc 5.
O=C(Nc1ccccc1C(F)(F)F)OCCN1C(=O)CCC12CCC(c1ccccc1)CC2 (stereo not drawn) was read as SMARCA2 activ -4 and COUP-TFII inh 12.
`Cc1ccc(-c2nnnn2C2C/C(=N\NC(N)=S)C3OCC2O3)cc1` (stereo not drawn) gave GalR3 antag 0, SMARCA2 activ 2, COUP-TFII inh -22, NR2E3 ag-1 -1 and NR2E3 ag-2 -21.
`COC(=O)[C@]12C[C@H](CC(=O)N3CCOCC3)C(=O)N(Cc3ccc(Cl)cc3Cl)C1=C[C@H](C1CCCC1)O[C@@H]2C` gave SMARCA2 activ -3 and COUP-TFII inh 19.
Screening CCc1cccc2c(C(=O)CN3C(=O)NC4(CCCCCC4)C3=O)c[nH]c12 returned GalR3 antag -5, SMARCA2 activ 11*, COUP-TFII inh -33, NR2E3 ag-1 1, NR2E3 ag-2 -11, SMARCA2 conf 13* and GAL4-VP16 Luc 1.
`Cc1ccc(-n2c(SCC(N)=O)nc3c(c2=O)C2(CCCC2)Cc2ccccc2-3)cc1` gave GalR3 antag -10, SMARCA2 activ 8.0*, COUP-TFII inh 7, NR2E3 ag-1 10, NR2E3 ag-2 -2, SMARCA2 conf -2 and GAL4-VP16 Luc -1.
`Cc1ccc(N2Cc3ccccc3C2=S)cc1` gave GalR3 antag -7, SMARCA2 activ 13*, COUP-TFII inh -51, NR2E3 ag-1 2, NR2E3 ag-2 -146, SMARCA2 conf 12* and GAL4-VP16 Luc 11*.
Screening COc1ccc(-c2coc3cc(O)ccc3c2=O)cc1O returned GalR3 antag -5, SMARCA2 activ 8.0*, COUP-TFII inh -54, NR2E3 ag-1 0, NR2E3 ag-2 -87, SMARCA2 conf 13* and GAL4-VP16 Luc 11*.
Screening CCCCNS(=O)(=O)/C=C/c1ccccc1CNC(=O)OC(C)(C)C returned SMARCA2 activ 0 and COUP-TFII inh -11.
For COC(CNC(=O)[C@H](Cc1c[nH]c2ccccc12)NC1(C(=O)NCc2ccccc2)CCCCC1)OC the results were COUP-TFII inh -5.
`COc1ccc(-c2cc(=O)n(CCC#N)[nH]2)cc1` gave GalR3 antag -11, SMARCA2 activ 13*, COUP-TFII inh 10, NR2E3 ag-1 0, NR2E3 ag-2 5, SMARCA2 conf 0 and GAL4-VP16 Luc 2.
COc1ccc(OCc2cc(C(=O)N3CCC(c4ccccc4)CC3)no2)c(Cl)c1 was read as GalR3 antag 3, SMARCA2 activ 2, COUP-TFII inh -33, NR2E3 ag-1 1 and NR2E3 ag-2 -94.
For O=C(N=Nc1c(O)[nH]c2ccccc12)c1ccco1 the results were GalR3 antag -3, SMARCA2 activ 8.2*, COUP-TFII inh -38, NR2E3 ag-1 0, NR2E3 ag-2 -164, SMARCA2 conf 23* and GAL4-VP16 Luc 9.8*.
`C/C(=N\Nc1ccc(Cl)c(C(=O)O)c1)c1cccc2ccccc12` gave GalR3 antag -7, SMARCA2 activ 3, COUP-TFII inh -6, NR2E3 ag-1 -3 and NR2E3 ag-2 -44.
COc1ccc(C(NC(=O)c2ccco2)c2ccc(OC)c(OC)c2)cc1OC was read as GalR3 antag -9, SMARCA2 activ 9.0*, COUP-TFII inh -3, NR2E3 ag-1 2, NR2E3 ag-2 8, SMARCA2 conf -1 and GAL4-VP16 Luc 1.
`CCOc1ccc(-n2c(SCc3cccc4ccccc34)nnc2-c2ccc(C)cc2)cc1` gave SMARCA2 activ -6 and COUP-TFII inh 35.
Screening Cc1ccc(NC(=O)C2CC(=O)N(C(C)C)C2)cc1Cl (stereo not drawn) returned GalR3 antag -1, SMARCA2 activ 8.3*, COUP-TFII inh 10, NR2E3 ag-1 3, NR2E3 ag-2 24, SMARCA2 conf 1 and GAL4-VP16 Luc 0.
